# In ChEMBL document CHEMBL5321266, “Discovery of a Series of Indane-Containing NBTIs with Activity against Multidrug-Resistant Gram-Negative Pathogens” (ACS Med Chem Lett, 2023):
# How the values were obtained:
# [1] = test system: Pseudomonas aeruginosa; test: Antibacterial activity against Pseudomonas aeruginosa ATCC 27853 incubated for 20 to 24 hrs by CLSI based broth microdilution method; type: functional; settings: time 20-24 hrs
# [2] = target: T1, DNA gyrase (Escherichia coli, UniProt P0AES4+P0AES6); test: Inhibition of Escherichia coli DNA gyrase ATPase activity incubated for 80 mins; type: protein-complex assay
# [3] = test system: Acinetobacter baumannii; test: Antibacterial activity against Acinetobacter baumannii ATCC 19606 incubated for 20 to 24 hrs by CLSI based broth microdilution method; type: functional; settings: time 20-24 hrs
# [4] = test system: Escherichia coli; test: Antibacterial activity against Escherichia coli ATCC 25922 incubated for 20 to 24 hrs by CLSI based broth microdilution method; type: functional; settings: time 20-24 hrs
# [5] = target: Voltage-gated inwardly rectifying potassium channel KCNH2 (Homo sapiens, UniProt Q12809); test: Inhibition of human ERG expressed in CHO cells by automated path clamp method; type: toxicity, cell-based; settings: for inhibition (INH): human, cho
# Voltage-gated inwardly rectifying potassium channel KCNH2, sequence (Q12809 whole entry): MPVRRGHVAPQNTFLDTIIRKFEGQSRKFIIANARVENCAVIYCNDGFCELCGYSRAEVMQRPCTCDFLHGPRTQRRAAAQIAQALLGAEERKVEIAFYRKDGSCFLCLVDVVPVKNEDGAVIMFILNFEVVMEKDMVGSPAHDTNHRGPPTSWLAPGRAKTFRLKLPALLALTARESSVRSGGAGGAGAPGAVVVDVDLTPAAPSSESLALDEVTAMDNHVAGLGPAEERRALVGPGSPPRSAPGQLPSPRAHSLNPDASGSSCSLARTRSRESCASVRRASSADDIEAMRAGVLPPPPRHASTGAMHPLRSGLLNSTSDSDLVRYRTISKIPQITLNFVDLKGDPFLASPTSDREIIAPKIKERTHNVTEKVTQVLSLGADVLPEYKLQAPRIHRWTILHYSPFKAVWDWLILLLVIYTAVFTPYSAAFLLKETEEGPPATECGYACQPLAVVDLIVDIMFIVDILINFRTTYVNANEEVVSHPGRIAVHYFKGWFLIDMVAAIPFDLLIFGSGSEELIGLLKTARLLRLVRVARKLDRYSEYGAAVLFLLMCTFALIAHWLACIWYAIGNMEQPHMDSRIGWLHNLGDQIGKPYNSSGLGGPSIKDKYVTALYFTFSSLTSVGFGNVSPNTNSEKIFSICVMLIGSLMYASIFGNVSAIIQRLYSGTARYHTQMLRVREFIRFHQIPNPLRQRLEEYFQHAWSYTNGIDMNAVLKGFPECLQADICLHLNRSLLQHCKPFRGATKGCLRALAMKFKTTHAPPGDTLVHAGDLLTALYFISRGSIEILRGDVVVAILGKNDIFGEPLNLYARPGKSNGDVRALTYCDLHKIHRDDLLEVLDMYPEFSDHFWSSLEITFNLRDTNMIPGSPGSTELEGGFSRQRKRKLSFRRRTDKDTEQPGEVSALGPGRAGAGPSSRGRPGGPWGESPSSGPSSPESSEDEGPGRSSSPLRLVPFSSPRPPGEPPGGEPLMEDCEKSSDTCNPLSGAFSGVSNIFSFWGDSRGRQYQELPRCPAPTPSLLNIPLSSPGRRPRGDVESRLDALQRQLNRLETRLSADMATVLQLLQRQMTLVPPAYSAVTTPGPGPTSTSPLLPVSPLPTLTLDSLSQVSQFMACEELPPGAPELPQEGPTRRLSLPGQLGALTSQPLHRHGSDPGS
# Summary of the method: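 Patch-clamp electrophysiology on the hERG ion channel, recorded at 37 °C; the IC₅₀ was determined.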
# [6] = test system: Klebsiella pneumoniae; test: Antibacterial activity against Klebsiella pneumoniae ATCC BAA-1705 incubated for 20 to 24 hrs by CLSI based broth microdilution method; type: functional; settings: time 20-24 hrs
# [7] = Inhibition of Escherichia coli topoisomerase 4 decatenation activity using kDNA as substrate preincubated for 5 mins followed by enzyme addition and measured after 1 hr by agarose gel electrophoresis method
# [8] = target: DNA topoisomerase 2-alpha (Homo sapiens, UniProt P11388); test: Inhibition of human topoisomerase 2 alpha decatenation activity using kDNA as substrate preincubated for 5 mins followed by enzyme addition and measured after 1 hr by agarose gel electrophoresis
# DNA topoisomerase 2-alpha, sequence (P11388 whole entry): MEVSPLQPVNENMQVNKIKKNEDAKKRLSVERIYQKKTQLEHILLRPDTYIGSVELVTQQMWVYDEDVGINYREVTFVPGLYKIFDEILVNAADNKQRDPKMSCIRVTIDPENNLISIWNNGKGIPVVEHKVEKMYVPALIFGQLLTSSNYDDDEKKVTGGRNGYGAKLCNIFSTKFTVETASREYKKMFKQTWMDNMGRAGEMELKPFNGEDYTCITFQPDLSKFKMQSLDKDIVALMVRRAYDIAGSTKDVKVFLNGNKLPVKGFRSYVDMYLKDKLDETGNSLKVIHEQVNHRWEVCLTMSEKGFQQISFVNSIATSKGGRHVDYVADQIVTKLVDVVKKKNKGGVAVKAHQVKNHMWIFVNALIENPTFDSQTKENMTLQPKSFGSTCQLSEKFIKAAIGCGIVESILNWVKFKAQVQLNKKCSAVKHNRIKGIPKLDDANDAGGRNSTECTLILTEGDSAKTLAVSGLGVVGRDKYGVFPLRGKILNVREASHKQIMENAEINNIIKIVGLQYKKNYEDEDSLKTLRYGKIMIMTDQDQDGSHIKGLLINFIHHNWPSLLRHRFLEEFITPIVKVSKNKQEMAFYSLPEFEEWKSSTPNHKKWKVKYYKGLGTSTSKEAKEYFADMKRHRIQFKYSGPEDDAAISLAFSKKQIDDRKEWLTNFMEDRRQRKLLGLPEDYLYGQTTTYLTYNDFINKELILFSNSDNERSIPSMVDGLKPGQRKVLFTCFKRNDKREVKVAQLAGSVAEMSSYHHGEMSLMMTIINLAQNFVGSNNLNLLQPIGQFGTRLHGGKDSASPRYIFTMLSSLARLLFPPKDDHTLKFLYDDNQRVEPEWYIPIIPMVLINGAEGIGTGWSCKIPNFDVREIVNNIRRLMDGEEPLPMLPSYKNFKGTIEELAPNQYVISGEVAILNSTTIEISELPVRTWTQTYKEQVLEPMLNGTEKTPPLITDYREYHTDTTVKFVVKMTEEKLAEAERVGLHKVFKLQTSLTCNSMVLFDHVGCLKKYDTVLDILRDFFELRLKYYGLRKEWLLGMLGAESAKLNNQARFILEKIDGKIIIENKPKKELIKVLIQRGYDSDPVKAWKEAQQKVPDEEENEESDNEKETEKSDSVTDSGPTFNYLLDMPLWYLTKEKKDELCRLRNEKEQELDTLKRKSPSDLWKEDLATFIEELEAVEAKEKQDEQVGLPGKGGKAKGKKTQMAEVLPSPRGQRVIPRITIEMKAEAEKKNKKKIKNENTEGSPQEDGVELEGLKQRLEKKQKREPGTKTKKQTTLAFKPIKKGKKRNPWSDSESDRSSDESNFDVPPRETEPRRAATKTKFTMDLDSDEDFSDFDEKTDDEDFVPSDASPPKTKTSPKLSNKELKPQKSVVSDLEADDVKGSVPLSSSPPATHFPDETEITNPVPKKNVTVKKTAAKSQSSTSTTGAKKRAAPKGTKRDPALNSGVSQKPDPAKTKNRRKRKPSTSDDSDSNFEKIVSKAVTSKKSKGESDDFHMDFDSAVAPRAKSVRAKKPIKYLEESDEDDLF
# [9] = target: T1, DNA gyrase; test: Inhibition of Escherichia coli DNA gyrase supercoiling activity using relaxed pBR322 DNA as substrate preincubated for 5 mins followed by enzyme addition and measured after 1 hr by agarose gel electrophoresis; type: protein-complex assay
Compound,MIC [1] [µg/mL],IC50 [2] [nM],MIC [3] [µg/mL],MIC [4] [µg/mL],inhibition (INH) [5],MIC [6] [µg/mL],IC50 [7] [nM],IC50 [8] [nM],IC50 [9] [nM],IC50 [5] [nM]
O=C1COc2ccc(N3CC(CCNCCC4Cc5cccc(Cl)c5C4)OC3=O)nc2N1 (stereo not given),4,120,1,0.5,Active,8,–,–,–,–
N#Cc1cccc2c1CC(NCCCC1CN(c3ccc4c(n3)NC(=O)CO4)C(=O)O1)C2 (stereo not given),2,57,0.5,0.25,Active,2,–,–,–,–
O=C1COc2ccc(N3CC(CCCNC4Cc5ccc(F)cc5C4)OC3=O)nc2N1 (stereo not given),16,160,4,1,Active,8,–,–,–,–
O=C1COc2ccc(N3CC(CCNC4Cc5cccc(Cl)c5C4)OC3=O)nc2N1 (stereo not given),16,290,4,2,Active,16,–,–,–,–
O=C1COc2ccc(N3CC(CCNCC4Cc5cccc(Cl)c5C4)OC3=O)nc2N1 (stereo not given),2,90,0.125,0.125,Active,2,–,–,–,–
O=C1COc2ccc(N3CC(CCNCC4Cc5cccc(F)c5C4)OC3=O)nc2N1 (stereo not given),4,100,0.5,0.5,Active,4,–,–,–,–
O=C1COc2ccc(N3CC(CCCNC4CCc5c(Cl)cccc54)OC3=O)nc2N1 (stereo not given),8,190,8,2,Active,16,–,–,–,–
O=C1COc2ccc(N3CC(CNC4Cc5cccc(Cl)c5C4)OC3=O)nc2N1 (stereo not given),> 64,580,4,8,Active,> 64,–,–,–,–
O=C1COc2ccc(N3CC(CCCNC4Cc5ccc(Cl)cc5C4)OC3=O)nc2N1 (stereo not given),16,250,4,2,Active,8,–,–,–,–
O=C1COc2ccc(N3CC(CNCCC4Cc5cccc(Cl)c5C4)OC3=O)nc2N1 (stereo not given),1,90,0.25,0.25,Active,4,–,–,–,–
O=C1COc2ccc(N3CC(CCNCC4Cc5ccccc5C4)OC3=O)nc2N1 (stereo not given),8,180,2,1,Active,8,–,–,–,–
N#Cc1cccc2c1CC(CNCCC1CN(c3ccc4c(n3)NC(=O)CO4)C(=O)O1)C2 (stereo not given),0.5,21,0.125,≤ 0.06,–,1,160,> 100000,100,900
O=C1COc2ccc(N3CC(CCCNC4Cc5cccc(Cl)c5C4)OC3=O)nc2N1 (stereo not given),2,72,0.5,0.25,Active,2,–,–,–,–
O=c1cc(NCC2CN(CC3Cc4ccnc(Cl)c4C3)C2)c2cc(F)ccc2o1 (stereo not given),8,160,4,2,Active,32,–,–,–,–
O=C1COc2ccc(N3CC(CCCNC4Cc5cccc(F)c5C4)OC3=O)nc2N1 (stereo not given),4,120,1,0.5,Active,4,–,–,–,–
O=C1COc2ccc(N3CC(CCCNC4Cc5ccccc5C4)OC3=O)nc2N1 (stereo not given),8,270,8,2,Active,16,–,–,–,–
O=C1COc2ccc(N3CC(CNCC4Cc5cccc(Cl)c5C4)OC3=O)nc2N1 (stereo not given),8,230,1,0.5,Active,32,–,–,–,–
